Results published in ChEMBL document CHEMBL1649560, “Beta-lactamase-mediated beta-lactam resistance in Campylobacter species: prevalence of Cj0299 (bla OXA-61) and evidence for a novel beta-Lactamase in C. jejuni” (2009).
In brackets after ≈: the same amount, converted by molar mass.

Key:
Type in all cases: functional
Campylobacter jejuni [1] = test: Antibacterial activity against Campylobacter jejuni by NCCLS agar doubling dilution method
Method in brief: (§1)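 MICs by agar doubling dilution following the NCCLS (CLSI) Campylobacter Working Group procedure, applied to ampicillin- and amoxicillin-resistant isolates from UK chicken flocks (2000–2006). C. jejuni NCTC 11168 and C. coli NCTC 11366 served as control strains. Resistance was called at an ampicillin cutoff of 8 μg/ml. Other agents were judged against Enterobacteriaceae guidelines (BSAC, CLSI).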

Campylobacter coli [2] = test: Antibacterial activity against Campylobacter coli by NCCLS agar doubling dilution method; method in brief: as §1
Campylobacter jejuni [3] = test: Antibacterial activity against bla gene-positive and nitrocefin reaction-negative beta-lactamase harboring Campylobacter jejuni NCTC 11168 by NCCLS agar doubling dilution method
Method in brief: (§2)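 MICs of β-lactams by agar doubling dilution following the NCCLS (CLSI) Campylobacter Working Group procedure, with C. jejuni NCTC 11168 and C. coli NCTC 11366 as controls. Isolates were from UK poultry flocks. β-Lactamase status was set by Cj0299 PCR (281-bp amplimer) and by a nitrocefin colour change of sonicated lysate within 5 min, or within 30 min on repeat.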

Campylobacter jejuni [4] = test: Antibacterial activity against Campylobacter jejuni isolate P270 harboring blaOXA-61::cat gene by NCCLS agar doubling dilution method
Campylobacter jejuni [5] = test: Antibacterial activity against bla gene-negative and nitrocefin reaction-negative beta-lactamase harboring Campylobacter jejuni isolate P835 by NCCLS agar doubling dilution method; method in brief: as §2
Campylobacter jejuni [6] = test: Antibacterial activity against bla gene-negative and nitrocefin reaction-negative beta-lactamase harboring Campylobacter jejuni isolate P850 by NCCLS agar doubling dilution method; method in brief: as §2
Campylobacter jejuni [7] = test: Antibacterial activity against bla gene-negative and nitrocefin reaction-negative beta-lactamase harboring Campylobacter jejuni isolate P1962 by NCCLS agar doubling dilution method; method in brief: as §2
Campylobacter jejuni [8] = test: Antibacterial activity against bla gene-positive and nitrocefin reaction-positive beta-lactamase harboring Campylobacter jejuni isolate P285 by NCCLS agar doubling dilution method
Method in brief: (§3)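 MICs by agar doubling dilution per the NCCLS (now CLSI) Campylobacter Working Group method. Isolates came from UK chicken flocks (feces, ceca or farm environment), 2000–2006. C. jejuni NCTC 11168 and C. coli NCTC 11366 served as control strains. The ampicillin resistance cutoff was 8 μg/ml; BSAC/CLSI Enterobacteriaceae guidelines were used for other agents.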

Campylobacter jejuni [9] = test: Antibacterial activity against bla gene-positive and nitrocefin reaction-positive beta-lactamase harboring Campylobacter jejuni isolate P286 by NCCLS agar doubling dilution method; method in brief: as §3
Campylobacter jejuni [10] = test: Antibacterial activity against bla gene-positive and nitrocefin reaction-positive beta-lactamase harboring Campylobacter jejuni isolate P305 by NCCLS agar doubling dilution method; method in brief: as §3
Campylobacter jejuni [11] = test: Antibacterial activity against bla gene-positive and nitrocefin reaction-positive beta-lactamase harboring Campylobacter jejuni isolate P316 by NCCLS agar doubling dilution method; method in brief: as §3
Campylobacter jejuni [12] = test: Antibacterial activity against bla gene-positive and nitrocefin reaction-positive beta-lactamase harboring Campylobacter jejuni isolate P338 by NCCLS agar doubling dilution method; method in brief: as §3
Campylobacter jejuni [13] = test: Antibacterial activity against Campylobacter jejuni isolate P338 harboring blaOXA-61::cat gene by NCCLS agar doubling dilution method
Method in brief: (§4)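 Agar doubling dilution MICs (NCCLS/CLSI Campylobacter Working Group method) against Cj0299-inactivated mutants. Mutants were made by transforming the C. jejuni isolate with pCI and selecting on Mueller-Hinton agar with 10 μg/ml chloramphenicol for 3–5 days. Chromosomal insertion was confirmed by PCR with Cj0299 and cat primers.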

Campylobacter jejuni [14] = test: Antibacterial activity against bla gene-positive and nitrocefin reaction-positive beta-lactamase harboring Campylobacter jejuni isolate P790 by NCCLS agar doubling dilution method; method in brief: as §3
Campylobacter jejuni [15] = test: Antibacterial activity against bla gene-positive and nitrocefin reaction-positive beta-lactamase harboring Campylobacter jejuni isolate P1093 by NCCLS agar doubling dilution method; method in brief: as §2
Campylobacter jejuni [16] = test: Antibacterial activity against Campylobacter jejuni isolate P1093 harboring blaOXA-61::cat gene by NCCLS agar doubling dilution method; method in brief: as §4
Campylobacter jejuni [17] = test: Antibacterial activity against bla gene-positive and nitrocefin reaction-positive beta-lactamase harboring Campylobacter jejuni isolate P1618 by NCCLS agar doubling dilution method; method in brief: as §2
Campylobacter jejuni [18] = test: Antibacterial activity against bla gene-positive and nitrocefin reaction-positive beta-lactamase harboring Campylobacter jejuni isolate P1650 by NCCLS agar doubling dilution method; method in brief: as §2
Campylobacter jejuni [19] = test: Antibacterial activity against bla gene-positive and nitrocefin reaction-positive beta-lactamase harboring Campylobacter jejuni isolate P1730 by NCCLS agar doubling dilution method; method in brief: as §3
Campylobacter jejuni [20] = test: Antibacterial activity against bla gene-positive and nitrocefin reaction-negative beta-lactamase harboring Campylobacter jejuni isolate P1698 by NCCLS agar doubling dilution method; method in brief: as §2
Campylobacter jejuni [21] = test: Antibacterial activity against bla gene-positive and nitrocefin reaction-negative beta-lactamase harboring Campylobacter jejuni isolate P1699 by NCCLS agar doubling dilution method; method in brief: as §2
Campylobacter jejuni [22] = test: Antibacterial activity against bla gene-negative and nitrocefin reaction-positive beta-lactamase harboring Campylobacter jejuni isolate P843 by NCCLS agar doubling dilution method; method in brief: as §2
Campylobacter jejuni [23] = test: Antibacterial activity against bla gene-negative and nitrocefin reaction-positive beta-lactamase harboring Campylobacter jejuni isolate P854 by NCCLS agar doubling dilution method; method in brief: as §2
Campylobacter coli [24] = test: Antibacterial activity against bla gene-positive and nitrocefin reaction-positive beta-lactamase harboring Campylobacter coli isolate P321 by NCCLS agar doubling dilution method; method in brief: as §2
Campylobacter coli [25] = test: Antibacterial activity against bla-positive and beta-lactamase-weakly positive Campylobacter coli isolate P1627 by NCCLS agar doubling dilution method; method in brief: as §3
Campylobacter coli [26] = test: Antibacterial activity against bla gene-positive and nitrocefin reaction-positive beta-lactamase harboring Campylobacter coli isolate P1826 by NCCLS agar doubling dilution method; method in brief: as §2

| SMILES | MIC50 (Campylobacter jejuni [1]) [µg/mL] | MIC90 (Campylobacter jejuni [1]) [µg/mL] | MIC50 (Campylobacter coli [2]) [µg/mL] | MIC90 (Campylobacter coli [2]) [µg/mL] | MIC (Campylobacter jejuni [3]) [µg/mL] | MIC (Campylobacter jejuni [4]) [µg/mL] | MIC (Campylobacter jejuni [5]) [µg/mL] | MIC (Campylobacter jejuni [6]) [µg/mL] | MIC (Campylobacter jejuni [7]) [µg/mL] | MIC (Campylobacter jejuni [8]) [µg/mL] | MIC (Campylobacter jejuni [9]) [µg/mL] | MIC (Campylobacter jejuni [10]) [µg/mL] | MIC (Campylobacter jejuni [11]) [µg/mL] | MIC (Campylobacter jejuni [12]) [µg/mL] | MIC (Campylobacter jejuni [13]) [µg/mL] | MIC (Campylobacter jejuni [14]) [µg/mL] | MIC (Campylobacter jejuni [15]) [µg/mL] | MIC (Campylobacter jejuni [16]) [µg/mL] | MIC (Campylobacter jejuni [17]) [µg/mL] | MIC (Campylobacter jejuni [18]) [µg/mL] | other results |
| --- | --- | --- | --- | --- | --- | --- | --- | --- | --- | --- | --- | --- | --- | --- | --- | --- | --- | --- | --- | --- | --- |
| Cn1nnnc1SCC1=C(C(=O)O)N2C(=O)[C@@H](NC(=O)[C@H](O)c3ccccc3)[C@H]2SC1 [CEFAMANDOLE] | > 256 | > 256 | > 256 | > 256 | – | – | – | – | – | – | – | – | – | – | – | – | – | – | – | – | – |
| CC1(C)S[C@@H]2[C@H](NC(=O)[C@H](C(=O)O)c3ccsc3)C(=O)N2[C@H]1C(=O)O [TICARCILLIN] | 64 (≈ 166 µM) | 128 (≈ 333 µM) | 64 (≈ 166 µM) | 128 (≈ 333 µM) | 2 (≈ 5.2 µM) | 2 (≈ 5.2 µM) | 4 (≈ 10.4 µM) | 128 (≈ 333 µM) | < 4 | 64 (≈ 166 µM) | 64 (≈ 166 µM) | 128 (≈ 333 µM) | 64 (≈ 166 µM) | 64 (≈ 166 µM) | 4 (≈ 10.4 µM) | 128 (≈ 333 µM) | 32 (≈ 83.2 µM) | 8 (≈ 20.8 µM) | 64 (≈ 166 µM) | 64 (≈ 166 µM) | MIC (Campylobacter jejuni [19]): 32 µg/mL (≈ 83.2 µM); MIC (Campylobacter jejuni [20]): 64 µg/mL (≈ 166 µM); MIC (Campylobacter jejuni [21]): 128 µg/mL (≈ 333 µM); MIC (Campylobacter jejuni [22]): 128 µg/mL (≈ 333 µM); MIC (Campylobacter jejuni [23]): 128 µg/mL (≈ 333 µM); MIC (Campylobacter coli [24]): 64 µg/mL (≈ 166 µM); MIC (Campylobacter coli [25]): 64 µg/mL (≈ 166 µM) |
| C[C@@H](O)[C@H]1C(=O)N2C(C(=O)O)=C(SCCNC=N)C[C@H]12 [IMIPENEM ANHYDROUS] | 0.03 (≈ 0.1 µM) | 0.06 (≈ 0.2 µM) | 0.06 (≈ 0.2 µM) | 0.12 (≈ 0.401 µM) | 0.03 (≈ 0.1 µM) | 0.03 (≈ 0.1 µM) | 0.06 (≈ 0.2 µM) | 0.06 (≈ 0.2 µM) | 0.015 (≈ 0.0501 µM) | 0.015 (≈ 0.0501 µM) | 0.25 (≈ 0.835 µM) | 0.06 (≈ 0.2 µM) | 0.06 (≈ 0.2 µM) | 0.06 (≈ 0.2 µM) | 0.03 (≈ 0.1 µM) | 0.12 (≈ 0.401 µM) | 0.12 (≈ 0.401 µM) | 0.12 (≈ 0.401 µM) | 0.015 (≈ 0.0501 µM) | 0.06 (≈ 0.2 µM) | MIC (Campylobacter jejuni [19]): 0.015 µg/mL (≈ 0.0501 µM); MIC (Campylobacter jejuni [20]): 0.06 µg/mL (≈ 0.2 µM); MIC (Campylobacter jejuni [21]): 0.03 µg/mL (≈ 0.1 µM); MIC (Campylobacter jejuni [22]): 0.06 µg/mL (≈ 0.2 µM); MIC (Campylobacter jejuni [23]): 0.06 µg/mL (≈ 0.2 µM); MIC (Campylobacter coli [24]): 0.12 µg/mL (≈ 0.401 µM); MIC (Campylobacter coli [25]): 0.12 µg/mL (≈ 0.401 µM); MIC (Campylobacter coli [26]): 0.03 µg/mL (≈ 0.1 µM) |
| CO/N=C(\C(=O)N[C@@H]1C(=O)N2C(C(=O)O)=C(COC(C)=O)CS[C@H]12)c1csc(N)n1 [CEFOTAXIME] | 4 (≈ 8.78 µM) | 8 (≈ 17.6 µM) | 4 (≈ 8.78 µM) | 8 (≈ 17.6 µM) | 2 (≈ 4.39 µM) | 2 (≈ 4.39 µM) | 4 (≈ 8.78 µM) | 8 (≈ 17.6 µM) | 1 (≈ 2.2 µM) | 8 (≈ 17.6 µM) | 8 (≈ 17.6 µM) | 4 (≈ 8.78 µM) | 4 (≈ 8.78 µM) | 8 (≈ 17.6 µM) | 8 (≈ 17.6 µM) | 4 (≈ 8.78 µM) | 8 (≈ 17.6 µM) | 4 (≈ 8.78 µM) | 16 (≈ 35.1 µM) | 4 (≈ 8.78 µM) | MIC (Campylobacter jejuni [19]): 4 µg/mL (≈ 8.78 µM); MIC (Campylobacter jejuni [20]): 4 µg/mL (≈ 8.78 µM); MIC (Campylobacter jejuni [21]): 4 µg/mL (≈ 8.78 µM); MIC (Campylobacter jejuni [22]): 4 µg/mL (≈ 8.78 µM); MIC (Campylobacter jejuni [23]): 4 µg/mL (≈ 8.78 µM); MIC (Campylobacter coli [24]): 4 µg/mL (≈ 8.78 µM); MIC (Campylobacter coli [25]): 4 µg/mL (≈ 8.78 µM); MIC (Campylobacter coli [26]): 2 µg/mL (≈ 4.39 µM) |
| CO/N=C(\C(=O)N[C@@H]1C(=O)N2C(C(=O)O)=C(COC(N)=O)CS[C@H]12)c1ccco1 [CEFUROXIME] | 128 (≈ 302 µM) | 128 (≈ 302 µM) | 128 (≈ 302 µM) | 256 (≈ 603 µM) | 32 (≈ 75.4 µM) | 64 (≈ 151 µM) | 64 (≈ 151 µM) | 128 (≈ 302 µM) | 64 (≈ 151 µM) | 128 (≈ 302 µM) | 128 (≈ 302 µM) | 64 (≈ 151 µM) | 64 (≈ 151 µM) | 128 (≈ 302 µM) | 128 (≈ 302 µM) | 64 (≈ 151 µM) | 128 (≈ 302 µM) | 128 (≈ 302 µM) | 256 (≈ 603 µM) | 128 (≈ 302 µM) | MIC (Campylobacter jejuni [19]): 128 µg/mL (≈ 302 µM); MIC (Campylobacter jejuni [20]): 64 µg/mL (≈ 151 µM); MIC (Campylobacter jejuni [21]): 64 µg/mL (≈ 151 µM); MIC (Campylobacter jejuni [22]): 64 µg/mL (≈ 151 µM); MIC (Campylobacter jejuni [23]): 128 µg/mL (≈ 302 µM); MIC (Campylobacter coli [24]): 64 µg/mL (≈ 151 µM); MIC (Campylobacter coli [25]): 64 µg/mL (≈ 151 µM); MIC (Campylobacter coli [26]): 64 µg/mL (≈ 151 µM) |
